# Variants at the floor of the assay were thinned out.
# B1: tRNA (parent)
# chain: GUUCCGUUGGCGUAAUGGUAACGCGUCUCCCUCCUAAGGAGAAGACUGCGGGUUCGAGUCCCGUACGGAACG
# Variants of: B1
# Experiment: yeast fitness relative to wild type (ratio to wild type); higher = fitter; tRNA-Arg(CCU), competitive growth, 37 C, YPD
# How it was run: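 For this measurement, the tRNA-Arg(CCU) gene was varied by chemical synthesis at a 3% per-site mutation rate across 69 sites, and each variant was placed at the native genomic locus in Saccharomyces cerevisiae. The pooled strains went through a 24-hour competition in YPD at 37°C in six parallel replicates, with amplicons from start and end populations read by 100-nucleotide paired-end sequencing. Darwinian fitness relative to wild type followed from the change in each genotype's frequency. Genotypes needed ≥ 100 starting reads, and estimates < 0.5 were set to 0.5.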
row,Variant,yeast fitness
1,C29U C30U C49G,0.731
2,C29U C30U U59A G63C,≤ 0.5
3,C29U C31A,0.609
4,C29U C31A A43G G67C,≤ 0.5
5,C29U C31A G38C C60A,≤ 0.5
6,C29U C31U C33G U35C,0.588
7,C29U C31U U54G A65U A69U,≤ 0.5
8,C29U C33A A36C A42C A45G,≤ 0.5
9,C29U C33U C66U G67A,0.598
10,C29U C33U U54A,≤ 0.5
11,C29U C34A A70U,≤ 0.5
12,C29U C34U A57C U64C,0.549
13,C29U C46G G51A G52A,≤ 0.5
14,C29U C49A,0.592
15,C29U C49U C55A,≤ 0.5
16,C29U C49U C55G G58A,≤ 0.5
17,C29U C55G A65U,≤ 0.5
18,C29U C61U A70G,0.728
19,C29U C62U A70U,0.532
20,C29U C66G A70C,≤ 0.5
21,C29U G38A G48C A57G,≤ 0.5
22,C29U G38C C49U G68A,≤ 0.5
23,C29U G39A G67A,0.565
24,C29U G39C,0.65

row,Variant,yeast fitness
1,C29U G39U,1.07
2,C29U G39U C49G,≤ 0.5
3,C29U G41C C49A,0.62
4,C29U G41U,0.769
5,C29U G44C C49U A57U A69U,≤ 0.5
6,C29U G44C U54A,0.55
7,C29U G50C A70G,≤ 0.5
8,C29U G51C,0.57
9,C29U G67U,0.91
10,C29U G68C,0.898
11,C29U U32C C62U A70U,≤ 0.5
12,C29U U32G,0.686
13,C29U U35A A70C,≤ 0.5
14,C29U U47G C49G A70G,≤ 0.5
15,C29U U53A,0.625
16,C29U U53A C61U U64C,≤ 0.5
17,C29U U59G,0.83
18,C29U U64A,0.677
19,C29U U64G,0.748
20,C30A A36C,0.579
21,C30A A36U,0.697
22,C30A A36U G38C G39A C66A,≤ 0.5
23,C30A A36U G39A A45G G63U,≤ 0.5
24,C30A A37C C60A,≤ 0.5

row,Variant,yeast fitness
1,C30A A37G C46U A57C,≤ 0.5
2,C30A A40C,0.712
3,C30A A40C A43G C49G G63C,≤ 0.5
4,C30A A42C,0.789
5,C30A A42C A69G,≤ 0.5
6,C30A A42C C66A,0.719
7,C30A A42C G58A,≤ 0.5
8,C30A A42U,0.753
9,C30A A42U C49U U59C A69C,0.557
10,C30A A42U C55G,≤ 0.5
11,C30A A42U C55U C66A,0.531
12,C30A A43G G50C,0.767
13,C30A A43U C61U,0.602
14,C30A A45U C55U,0.589
15,C30A A57C C60G,≤ 0.5
16,C30A A70C,1.01
17,C30A C31A C49U C55G,0.672
18,C30A C31A G38A C49U G52A,≤ 0.5
19,C30A C31U,1
20,C30A C31U A40U G56C A69C,≤ 0.5
21,C30A C31U U59C,0.983
22,C30A C33A A57U,≤ 0.5
23,C30A C33G A40G,≤ 0.5
24,C30A C46A,1

row,Variant,yeast fitness
1,C30A C46A A57G C60A,≤ 0.5
2,C30A C46G G52A G56A,0.608
3,C30A C46U C55U,0.573
4,C30A C49A,0.699
5,C30A C55A C62A,≤ 0.5
6,C30A C55G C66U,≤ 0.5
7,C30A C55U G68A,≤ 0.5
8,C30A C60A,0.619
9,C30A C60A C62A,≤ 0.5
10,C30A C60U C66U,≤ 0.5
11,C30A C61U,0.767
12,C30A C62U,0.886
13,C30A C66U,0.847
14,C30A G38C,0.851
15,C30A G39A,0.833
16,C30A G39U,0.772
17,C30A G48C C61U,0.631
18,C30A G50C,0.594
19,C30A G50C C66U,≤ 0.5
20,C30A G50U,0.816
21,C30A G56A C66G,≤ 0.5
22,C30A G58C G68A,≤ 0.5
23,C30A U35C,0.93
24,C30A U35C A36G A42C C60U C61U,≤ 0.5

row,Variant,yeast fitness
1,C30A U35C U59C G63A,0.584
2,C30A U54C G63A,0.601
3,C30A U59G,0.775
4,C30A U64G,0.793
5,C30G A36U C61U,0.504
6,C30G A37C C46G A69C,0.571
7,C30G A40C A42G,≤ 0.5
8,C30G A40U A70U,0.526
9,C30G A40U C46U A69G,≤ 0.5
10,C30G A42C C55U,≤ 0.5
11,C30G A42C U59A C60U,0.507
12,C30G A42U,0.666
13,C30G A42U A45G A69U,≤ 0.5
14,C30G A43C,0.549
15,C30G A43U,0.635
16,C30G A43U G48C C55A C66U,≤ 0.5
17,C30G A57G G68U,≤ 0.5
18,C30G A57U C62U,≤ 0.5
19,C30G A69C A70G,≤ 0.5
20,C30G A70U,0.58
21,C30G C31A G63C,0.546
22,C30G C33A A36U A65C,0.535
23,C30G C33G A36C A37U A43U,≤ 0.5
24,C30G C33G A42G C49U C61U,0.663

row,Variant,yeast fitness
1,C30G C33G C34U A42U A57G A65C,≤ 0.5
2,C30G C33G C60G C62U,≤ 0.5
3,C30G C34A C49G G50A U64A,0.56
4,C30G C34G,≤ 0.5
5,C30G C34G U35A G68A,≤ 0.5
6,C30G C34U A42U G68A,≤ 0.5
7,C30G C34U A45C U53G C61G,≤ 0.5
8,C30G C46A G56A,0.557
9,C30G C46A U47G C49A G52A G58C U64G A65G,0.528
10,C30G C46A U47G C49A G52A G58C U64G A65G A69G,≤ 0.5
11,C30G C46G A57U C66U A70U,≤ 0.5
12,C30G C46U A65C,≤ 0.5
13,C30G C60A C66U,0.551
14,C30G C60U A65G,≤ 0.5
15,C30G G38C,0.741
16,C30G G38C G52A C55U,≤ 0.5
17,C30G G41A A65G,≤ 0.5
18,C30G G41C G68A,≤ 0.5
19,C30G G44C G51C A69U,≤ 0.5
20,C30G G48A U53C,≤ 0.5
21,C30G G50U C66U,0.573
22,C30G G51C C61G,≤ 0.5
23,C30G G52C A65C,≤ 0.5
24,C30G G58C C60U A65G,≤ 0.5

row,Variant,yeast fitness
1,C30G U32C,0.708
2,C30G U47A G50C A65G G68C,≤ 0.5
3,C30G U47C G51A C66U,≤ 0.5
4,C30U A36C C46U U53A,≤ 0.5
5,C30U A36G C61G,≤ 0.5
6,C30U A36G G44A,0.638
7,C30U A36G G44A C66U,≤ 0.5
8,C30U A36U C62G G63A,0.542
9,C30U A37C C60U,0.548
10,C30U A40C U59C A65G,≤ 0.5
11,C30U A40U A70C,0.56
12,C30U A43C A70U,0.556
13,C30U A43C G52A,0.516
14,C30U A43G G51C,≤ 0.5
15,C30U A45C A65U,≤ 0.5
16,C30U A45C A69U,0.704
17,C30U A45G C61A A65U,≤ 0.5
18,C30U A45U A69G,0.566
19,C30U A45U A69U,0.797
20,C30U A57G,0.709
21,C30U A57G A70U,0.558
22,C30U A65C,0.841
23,C30U A69C,0.773

# Source: the RNAGym collection of RNA variant scans (doi:10.1126/science.aae0568)
